Test results from ChEMBL document CHEMBL3994580, “A novel class of α-glucosidase and HMG-CoA reductase inhibitors from Ganoderma leucocontextum and the anti-diabetic properties of ganomycin I in KK-Ay mice” (Eur J Med Chem, 2017).
The source made the active and inactive calls. No cut-off for these calls is given here.

Assays:
[1] = molecular target: T1, 3-hydroxy-3-methylglutaryl-coenzyme A reductase (Sus scrofa) (UniProt Q1W675); assay: (§1) Inhibition of HMG-CoA reductase in pig liver microsomes using HMG-CoA as substrate preincubated for 5 mins followed by NADPH addition measured after 15 mins by colorimetric method
T1 sequence (whole entry): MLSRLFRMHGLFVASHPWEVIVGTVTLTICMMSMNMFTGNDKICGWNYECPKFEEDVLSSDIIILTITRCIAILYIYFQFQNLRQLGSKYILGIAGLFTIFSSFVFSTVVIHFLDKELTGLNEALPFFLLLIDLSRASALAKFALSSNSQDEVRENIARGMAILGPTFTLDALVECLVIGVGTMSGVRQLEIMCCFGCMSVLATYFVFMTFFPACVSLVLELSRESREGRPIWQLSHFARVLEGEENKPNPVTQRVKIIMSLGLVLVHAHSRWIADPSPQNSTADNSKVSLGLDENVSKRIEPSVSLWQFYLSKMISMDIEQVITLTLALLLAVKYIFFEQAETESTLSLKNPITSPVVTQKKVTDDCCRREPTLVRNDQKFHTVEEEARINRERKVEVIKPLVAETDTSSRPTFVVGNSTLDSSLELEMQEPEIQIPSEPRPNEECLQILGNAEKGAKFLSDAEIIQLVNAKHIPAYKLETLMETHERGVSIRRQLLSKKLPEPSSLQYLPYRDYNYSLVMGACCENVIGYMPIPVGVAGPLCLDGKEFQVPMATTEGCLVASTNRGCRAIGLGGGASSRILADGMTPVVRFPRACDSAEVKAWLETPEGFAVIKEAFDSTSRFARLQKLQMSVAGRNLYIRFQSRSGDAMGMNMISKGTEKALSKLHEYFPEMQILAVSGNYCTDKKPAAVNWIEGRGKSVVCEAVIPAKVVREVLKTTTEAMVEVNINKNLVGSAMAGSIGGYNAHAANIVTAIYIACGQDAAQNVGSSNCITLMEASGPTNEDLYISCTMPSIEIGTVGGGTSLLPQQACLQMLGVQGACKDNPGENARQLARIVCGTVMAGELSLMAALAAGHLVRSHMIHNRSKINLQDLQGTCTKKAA
Method in brief: (§2)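 HMG-CoA reductase activity followed by absorbance at 340 nm. Blank had potassium phosphate buffer instead of enzyme, and control had buffer instead of compound. Percent inhibition calculated from blank-corrected OD.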

[2] = molecular target: T2, 3-hydroxy-3-methylglutaryl-coenzyme A reductase (Sus scrofa, UniProt Q1W675); assay: as §1; method in brief: as §2
T2 sequence (Q1W675 whole entry): T1 sequence (whole entry)

[3] = Inhibition of baker's yeast alpha-glucosidase using p-nitrophenyl alpha-D-glucopyranoside as substrate preincubated for 10 mins followed by substrate addition measured for 15 mins; parameters: species or system Saccharomyces cerevisiae
Method in brief: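 Baker's yeast α-glucosidase with pNPG, read at 405 nm. Control contained phosphate buffer in place of compound, and blank contained buffer in place of enzyme.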

[4] = molecular target: Sucrase-isomaltase, intestinal (Rattus norvegicus, UniProt P23739); assay: Inhibition of sucrase in rat small intestinal mucosa assessed as reduction in glucose production using sucrose as substrate measured after 40 mins by glucose oxidase assay
Chain of Sucrase-isomaltase, intestinal (P23739 1-1013 limits assumed): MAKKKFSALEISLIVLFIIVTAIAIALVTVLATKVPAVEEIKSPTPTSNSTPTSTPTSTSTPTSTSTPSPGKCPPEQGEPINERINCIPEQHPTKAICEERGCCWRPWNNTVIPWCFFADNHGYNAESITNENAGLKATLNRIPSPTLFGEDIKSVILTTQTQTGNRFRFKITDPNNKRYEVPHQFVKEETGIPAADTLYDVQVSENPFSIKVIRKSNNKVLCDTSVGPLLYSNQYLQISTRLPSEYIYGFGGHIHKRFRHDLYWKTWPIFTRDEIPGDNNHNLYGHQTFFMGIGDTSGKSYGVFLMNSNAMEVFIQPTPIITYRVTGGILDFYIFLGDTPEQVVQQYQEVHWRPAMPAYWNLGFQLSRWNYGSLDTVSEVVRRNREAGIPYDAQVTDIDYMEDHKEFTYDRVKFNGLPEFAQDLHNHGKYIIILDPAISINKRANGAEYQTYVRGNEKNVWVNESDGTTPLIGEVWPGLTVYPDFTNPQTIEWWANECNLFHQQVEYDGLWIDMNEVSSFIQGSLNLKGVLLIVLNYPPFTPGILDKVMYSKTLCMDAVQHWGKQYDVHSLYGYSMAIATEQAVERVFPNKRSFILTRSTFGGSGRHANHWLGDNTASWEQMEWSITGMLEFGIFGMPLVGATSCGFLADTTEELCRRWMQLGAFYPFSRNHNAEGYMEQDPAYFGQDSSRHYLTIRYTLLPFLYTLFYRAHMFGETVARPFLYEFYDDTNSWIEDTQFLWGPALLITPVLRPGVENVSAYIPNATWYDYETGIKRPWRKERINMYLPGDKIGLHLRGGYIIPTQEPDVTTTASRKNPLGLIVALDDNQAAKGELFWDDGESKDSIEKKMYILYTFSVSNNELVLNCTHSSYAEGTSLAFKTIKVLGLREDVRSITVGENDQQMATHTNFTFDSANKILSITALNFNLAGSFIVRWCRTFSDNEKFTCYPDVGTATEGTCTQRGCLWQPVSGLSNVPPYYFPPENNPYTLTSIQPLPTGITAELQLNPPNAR
Chain of Sucrase-isomaltase, intestinal (P23739 1014-1841 limits assumed): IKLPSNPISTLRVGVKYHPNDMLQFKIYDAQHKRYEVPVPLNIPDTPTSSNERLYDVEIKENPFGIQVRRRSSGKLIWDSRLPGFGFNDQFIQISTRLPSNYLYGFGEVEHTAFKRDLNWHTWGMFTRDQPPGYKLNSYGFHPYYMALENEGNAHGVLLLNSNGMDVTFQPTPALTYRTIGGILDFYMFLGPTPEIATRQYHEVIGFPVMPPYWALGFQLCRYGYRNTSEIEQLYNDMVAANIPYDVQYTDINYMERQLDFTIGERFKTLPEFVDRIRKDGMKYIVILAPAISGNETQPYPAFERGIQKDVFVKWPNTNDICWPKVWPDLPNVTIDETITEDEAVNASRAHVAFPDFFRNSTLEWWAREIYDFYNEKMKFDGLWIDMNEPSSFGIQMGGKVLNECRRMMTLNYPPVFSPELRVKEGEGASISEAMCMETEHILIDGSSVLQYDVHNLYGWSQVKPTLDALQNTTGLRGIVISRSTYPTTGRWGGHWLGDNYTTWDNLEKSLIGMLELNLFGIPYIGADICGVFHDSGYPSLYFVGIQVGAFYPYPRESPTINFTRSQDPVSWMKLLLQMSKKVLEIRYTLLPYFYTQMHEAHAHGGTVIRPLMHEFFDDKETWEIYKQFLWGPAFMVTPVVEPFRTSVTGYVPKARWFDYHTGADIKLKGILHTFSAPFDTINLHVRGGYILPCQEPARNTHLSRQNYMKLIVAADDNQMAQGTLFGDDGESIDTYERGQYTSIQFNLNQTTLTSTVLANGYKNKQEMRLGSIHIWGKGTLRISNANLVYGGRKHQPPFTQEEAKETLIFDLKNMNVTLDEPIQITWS
Method in brief: (§3)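 Rat small intestinal mucosa enzyme. Compound in DMSO mixed with substrate (maltose, sucrose or pNPG) and enzyme in 0.1 M phosphate buffer pH 6.9, incubated 40 min. Glucose released measured by glucose oxidase kit at 550 nm. Blank lacked enzyme, control lacked compound. Percent inhibition calculated from blank-corrected OD.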

[5] = Inhibition of maltase in rat small intestinal mucosa assessed as reduction in glucose production using maltose as substrate measured after 40 mins by glucose oxidase assay; method in brief: as §3
[6] = molecular target: T1, 3-hydroxy-3-methylglutaryl-coenzyme A reductase (Sus scrofa); assay: Non-competitive inhibition of HMG-CoA reductase in pig liver microsomes using varying levels of HMG-CoA as substrate preincubated for 5 mins followed by NADPH addition measured after 15 mins by Lineweaver-Burk plot analysis
Method in brief: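 HMG-CoA reductase kinetics: inhibitor at 5 to 20 μM, HMG-CoA at 2, 4, 6 and 8 μM. Initial velocities with and without inhibitor analysed by Lineweaver-Burk double-reciprocal plots.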

Mus musculus [7] = assay: Acute toxicity in mouse assessed as mortality up to […], po up to 14 days; type: organism-based; conditions: in vivo, 336 h
Mus musculus [8] = assay: Antidiabetic activity in KK-Ay diabetic mouse model assessed as reduction in HbA1C level at 1 to 5 mg/kg/day administered via oral gavage once daily for 21 days; type: functional, organism-based
Mus musculus [9] = assay: Antidiabetic activity in KK-Ay diabetic mouse model assessed as reduction in blood glucose level at 1 to 5 mg/kg/day administered via oral gavage once daily for 21 days by oral sucrose tolerance test; type: functional, organism-based
Method in brief: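 Oral sucrose tolerance test on day 20 of once-daily gavage treatment in high-fat-fed KK-Ay mice. Blood glucose followed over time, and the AUC was calculated. Mean ± SEM, n = 8.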

Mus musculus [10] = assay: Antidiabetic activity in KK-Ay diabetic mouse model assessed as reduction in blood glucose level at 5 mg/kg/day administered via oral gavage once daily for 21 days measured at 30 to 60 mins post glucose challenge by oral glucose tolerance test; type: functional, organism-based
Method in brief: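 OGTT on day 21 of daily gavage dosing in KK-Ay mice. Blood glucose read at time points including 30 and 60 min, and the AUC was calculated. Mean ± SEM, n = 8.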

Mus musculus [11] = assay: Antidiabetic activity in KK-Ay diabetic mouse model assessed as reduction in blood glucose level at 5 mg/kg/day administered via oral gavage once daily measured on day 19 at 30 to 60 mins post insulin challenge by insulin tolerance test; type: functional, organism-based
Method in brief: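 ITT on day 19 of treatment: after 4 h fasting, insulin 0.6 U·kg-1 given intraperitoneally. Glycaemia was sampled from the tail tip before and at set times after injection, and the AUC was computed. Mean ± SEM, n = 8.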

Mus musculus [12] = assay: Hypolipidemic activity in KK-Ay diabetic mouse model assessed as reduction in serum NEFA level at 1 to 5 mg/kg/day administered via oral gavage once daily for 21 days; type: functional, organism-based
Method in brief: (§4)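 Male KK-Ay mice (8 weeks old) on high-fat diet with water ad libitum, dosed by gavage once daily for 21 days (1 or 5 mg/kg test; rosiglitazone 10 mg/kg); female C57BL/6J mice as normal controls. Blood collected at study end. Serum lipids, insulin and glucose measured per cited method. ISI calculated from fasting blood glucose and fasting insulin. Mean ± SEM, n = 7-8.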

Mus musculus [13] = assay: Hypolipidemic activity in KK-Ay diabetic mouse model assessed as reduction in serum triglyceride level at 1 to 5 mg/kg/day administered via oral gavage once daily for 21 days; type: functional, organism-based; method in brief: as §4
Mus musculus [14] = assay: Hypoglycemic activity in KK-Ay diabetic mouse model assessed as increase in liver hepatic glycogen level at 1 to 5 mg/kg/day administered via oral gavage once daily for 4 weeks; type: functional, organism-based
Mus musculus [15] = assay: Decrease in serum AST level in KK-Ay diabetic mouse model at 1 to 5 mg/kg/day administered via oral gavage once daily for 21 days; type: functional, organism-based; method in brief: as §4
Mus musculus [16] = assay: Decrease in lipid droplet accumulation in liver in KK-Ay diabetic mouse model at 5 mg/kg/day administered via oral gavage once daily for 21 days by haematoxylin and eosin staining based microscopic or morphometric method; type: functional, organism-based
Method in brief: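 At study end, liver and abdominal white adipose tissue were fixed in 10% formaldehyde PBS (pH 7.4), paraffin-embedded, sectioned and stained with haematoxylin/eosin. Sections were assessed by microscopy or morphometry at 20×.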

Mus musculus [17] = assay: Acute toxicity in mouse assessed as effect on physical activity up to 3 g/kg, po up to 14 days; conditions: in vivo, 336 h

In the case of `CC(C)=CCC/C(C)=C/CCC1=C[C@H](c2cc(O)ccc2O)OC1=O`, the inhibition [1] is reported as “Dose-dependent effect”, the IC50 [2] is reported as 12.3 µM and the IC50 [3] is reported as 0.3 µM. The IC50 [4] was 67.6 µM, the IC50 [5] was 3.6 µM and the inhibition [6] was “Active”. For the same compound, the Activity (Mus musculus [7]) was “Non-Toxic”, the Activity (Mus musculus [8]) was “Active” and the Activity (Mus musculus [9]) was “Active”. For the same compound, the Activity (Mus musculus [10]) was “Active”, the Activity (Mus musculus [11]) was “Active” and the Activity (Mus musculus [12]) was “Active”. The Activity (Mus musculus [13]) was “Active”, the Activity (Mus musculus [14]) was “Active” and the Activity (Mus musculus [15]) was “Active”. For the same compound, the Activity (Mus musculus [16]) was “Active” and the Activity (Mus musculus [17]) was “Non-Toxic”.
